Measured values published in ChEMBL document CHEMBL1125493, “HIV-1 neutralization and tumor cell proliferation inhibition in vitro by simplified analogues of pyrido[4,3,2-mn]thiazolo[5,4-b]acridine marine alkaloids” (J Med Chem, 1992).

Assays:
MT4 [1] = test: Cytotoxic effect in cultured MT-4 lymphocytes at a concentration of 10 ug/mL (0.0350 uM/mL).; type: functional, Homo sapiens
Summary of the method: (§1)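 MT-4 cells at 5 × 10^4 cells/well, 1 mL total, cultured with compound diluted in RPMI 1640 with 10% FBS, 10 mM HEPES, penicillin/streptomycin and 2 mM glutamine, at 37 °C under 5% CO2. Viability was scored by trypan blue exclusion on days 4 and 7, in triplicate, as % viable cells.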

[2] = test system: Human immunodeficiency virus 1; test: Percent inhibition of HIV-1 binding to H-9 cells at a concentration of 100(ug/mL).; type: functional
Summary of the method: (§2)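 HIV-1 Molt IIIB (50 μL) incubated overnight with compound at 100 μg/mL, then with uninfected H-9 cells 2 h at 37 °C. Washed; stained with HIV-positive human serum (1:100) then FITC anti-human IgG (1:10), 30 min at 4 °C each. Formaldehyde-fixed (0.5%) and analysed by flow cytometry for % virus bound and % binding inhibition.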

MCF7 [3] = test: […] breast tumor cell proliferation inhibition by the compound in vitro at a concentration of 6.0 uM.; type: functional, Homo sapiens
Summary of the method: (§3)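 Breast tumor cells treated with specified compound concentrations in RPMI-1640 in 1% agar with 5% FBS for 1 week. Viability compared with a control given distilled water in place of drug; 5-fluorouracil as standard cytotoxic drug. Reported as concentration-dependent cell survival.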

[4] = test system: Human immunodeficiency virus 1; test: Inactivation of HIV-MN strain in MT-4 lymphocytes in vitro at a concentration of 100 ug/mL (0.35 uM/mL).; type: functional
Summary of the method: (§4)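 Compound (50 μL) was mixed with 50 μL of HIV-1 Molt IIIB or HIV-MN inoculum in RPMI 1640 for 1 h at room temperature. The mixture was added to 5 × 10^4 MT-4 cells and kept 7 days at 37 °C, 5% CO2. MTT (5.0 mg/mL) was added for 4 h, the reaction was stopped with 0.04 N HCl/2-propanol, and OD was read at 570 nm. % inactivation was calculated from OD relative to uninfected cells and untreated virus, mean of three.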

[5] = Calu3 lung tumor cell proliferation inhibition by the compound in vitro at a concentration of 60 uM.; type: functional, Homo sapiens
Summary of the method: (§5)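 Tumor cells grown in RPMI-1640 in 1% agar with 5% fetal bovine serum, exposed to the specified concentrations for 1 week. Viability was assessed against a control given distilled water in place of drug. 5-Fluorouracil served as the positive cytotoxic standard. Results are reported as concentration-dependent cell survival.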

MT4 [6] = test: Cytotoxic effect in cultured MT-4 lymphocytes at a concentration of 2 ug/mL (0.0070 uM/mL).; type: functional, Homo sapiens; summary of the method: as §1
[7] = test system: Human immunodeficiency virus 1; test: Inactivation of HIV-MoltIIIB strain in MT-4 lymphocytes in vitro at a concentration of 200 ug/mL (0.70 uM/mL).; type: functional; summary of the method: as §4
[8] = test system: Human immunodeficiency virus 1; test: Inhibitory effect (100 uM) against HIV-1 in human peripheral blood monocyte cells(PBMC) (EC50 ->28.6 ug/mL); type: functional
[9] = test system: Human immunodeficiency virus 1; test: Inhibitory effect against HIV-1 induced cytopathic effects(HIV-1 neutralization) in MT-4 lymphocytes at a concentration of 100 ug/mL (0.3500 uM/mL).; type: functional
Summary of the method: (§6)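 HIV-1 Molt IIIB (~2 × 10^4 TCID50 in 100 μL) preincubated 1 h at 37 °C with a single compound dose, then added to MT-4 cells (5 × 10^5 cells/well, 1 mL). Cultured at 37 °C, 5% CO2. Viable cells counted by trypan blue exclusion on days 4 and 7. Triplicates; % viable cells. Controls: infected cells (positive), uninfected cells (negative).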

[10] = test system: Human immunodeficiency virus 1; test: Inactivation of HIV-MN strain in MT-4 lymphocytes in vitro at a concentration of 400 ug/mL (1.40 uM/mL).; type: functional; summary of the method: as §4
[11] = Calu3 lung tumor cell proliferation inhibition by the compound in vitro at a concentration of 0.6 uM.; type: functional, Homo sapiens; summary of the method: as §5
COLO 320DM [12] = test: COLO 320DM colon tumor cell proliferation inhibition by the compound in vitro at a concentration of 60 uM.; type: functional, Homo sapiens; summary of the method: as §5
[13] = Calu3 lung tumor cell proliferation inhibition by the compound in vitro at a concentration of 6.0 uM.; type: functional, Homo sapiens; summary of the method: as §5
[14] = test system: Human immunodeficiency virus 1; test: Protection of MT-4 lymphocytes by the compound against HIV-1 infectivity in vitro at a concentration of 200 ug/mL (0.70 uM/mL); type: functional
Summary of the method: (§7)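 Virus (HIV-1 Molt IIIB, ~2 × 10^4 TCID50) preincubated with compound 1 h at 37 °C, 5% CO2. Then added to MT-4 cells (5 × 10^5 cells/well) and cultured at 37 °C. Trypan blue viability counts taken on days 4 and 7, triplicate at each concentration. Controls were infected and uninfected cells. Reported as % viable (surviving) MT-4 cells.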

[15] = test system: Human immunodeficiency virus 1; test: Inactivation of HIV-MoltIIIB strain in MT-4 lymphocytes in vitro at a concentration of 400 ug/mL (1.4 uM/mL).; type: functional; summary of the method: as §4
COLO 320DM [16] = test: COLO 320DM colon tumor cell proliferation inhibition by the compound in vitro at a concentration of 6.0 uM.; type: functional, Homo sapiens; summary of the method: as §5
MCF7 [17] = test: […] breast tumor cell proliferation inhibition by the compound in vitro at a concentration of 60 uM.; type: functional, Homo sapiens; summary of the method: as §3
COLO 320DM [18] = test: COLO 320DM colon tumor cell proliferation inhibition by the compound in vitro at a concentration of 0.6 uM.; type: functional, Homo sapiens; summary of the method: as §5
MCF7 [19] = test: […] breast tumor cell proliferation inhibition by the compound in vitro at a concentration of 0.6 uM.; type: functional, Homo sapiens; summary of the method: as §3
[20] = test system: Human immunodeficiency virus 1; test: Inactivation of HIV-MoltIIIB strain in MT-4 lymphocytes in vitro at a concentration of 100 ug/mL (0.35 uM/mL).; type: functional; summary of the method: as §4
[21] = test system: Human immunodeficiency virus 1; test: Percent HIV-1 bound to H-9 cells at a concentration of 100(ug/mL).; type: functional; summary of the method: as §2
MT4 [22] = test: Cytotoxic effect in cultured MT-4 lymphocytes at a concentration of 100 ug/mL (0.3500 uM/mL).; type: functional, Homo sapiens; summary of the method: as §1
[23] = test system: Human immunodeficiency virus 1; test: Inactivation of HIV-MN strain in MT-4 lymphocytes in vitro at a concentration of 200 ug/mL (0.70 uM/mL).; type: functional; summary of the method: as §4
[24] = test system: Human immunodeficiency virus 1; test: Protection of MT-4 lymphocytes by the compound against HIV-1 infectivity in vitro at a concentration of 400 ug/mL (1.4 uM/mL); type: functional; summary of the method: as §7
[25] = test system: Human immunodeficiency virus 1; test: Protection of MT-4 lymphocytes by the compound against HIV-1 infectivity in vitro at a concentration of 100 ug/mL (0.35 uM/mL); type: functional; summary of the method: as §7
[26] = Calu3 lung tumor cell proliferation inhibition by the compound in vitro at a concentration of 0.7 uM.; type: functional, Homo sapiens
Summary of the method: (§8)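 Tumor cells grown in RPMI-1640 in 1% agar with 5% fetal bovine serum, exposed to set compound concentrations for 1 week. Viability scored against a control given distilled water in place of drug. 5-fluorouracil served as reference cytotoxic drug. Reported as concentration-dependent cell survival.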

COLO 320DM [27] = test: COLO 320DM colon tumor cell proliferation inhibition by the compound in vitro at a concentration of 70 uM.; type: functional, Homo sapiens; summary of the method: as §8
MCF7 [28] = test: […] breast tumor cell proliferation inhibition by the compound in vitro at a concentration 70 of uM; type: functional, Homo sapiens; summary of the method: as §8
[29] = Calu3 lung tumor cell proliferation inhibition by the compound in vitro at a concentration of 7.0 uM.; type: functional, Homo sapiens; summary of the method: as §8
COLO 320DM [30] = test: COLO 320DM colon tumor cell proliferation inhibition by the compound in vitro at a concentration of 7.0 uM.; type: functional, Homo sapiens; summary of the method: as §8
COLO 320DM [31] = test: COLO 320DM colon tumor cell proliferation inhibition by the compound in vitro at a concentration of 0.7 uM.; type: functional, Homo sapiens; summary of the method: as §8
MCF7 [32] = test: […] breast tumor cell proliferation inhibition by the compound in vitro at a concentration of 0.7 uM.; type: functional, Homo sapiens; summary of the method: as §8
MCF7 [33] = test: […] breast tumor cell proliferation inhibition by the compound in vitro at a concentration 7.0 of uM; type: functional, Homo sapiens; summary of the method: as §8
[34] = Calu3 lung tumor cell proliferation inhibition by the compound in vitro at a concentration of 70 uM.; type: functional, Homo sapiens; summary of the method: as §8
MT4 [35] = test: Cytotoxic effect in cultured MT-4 lymphocytes at a concentration of 100 ug/mL (0.2000 uM/mL).; type: functional, Homo sapiens; summary of the method: as §1
MT4 [36] = test: Cytotoxic effect in cultured MT-4 lymphocytes at a concentration of 10 ug/mL (0.0200 uM/mL).; type: functional, Homo sapiens; summary of the method: as §1
MT4 [37] = test: Cytotoxic effect in cultured MT-4 lymphocytes at a concentration of 2 ug/mL (0.0040 uM/mL).; type: functional, Homo sapiens; summary of the method: as §1
[38] = test system: Human immunodeficiency virus 1; test: Inhibitory effect against HIV-1 induced cytopathic effects(HIV-1 neutralization) in MT-4 lymphocytes at a concentration of 100 ug/mL (0.2000 uM/mL).; type: functional; summary of the method: as §6
[39] = test system: Human immunodeficiency virus 1; test: Protection of MT-4 lymphocytes by the compound against HIV-1 infectivity in vitro at a concentration of 0.016 ug/mL (0.00006 uM/mL); type: functional; summary of the method: as §7
[40] = test system: Human immunodeficiency virus 1; test: microbe, parasite or virus in culture
[41] = test system: Human immunodeficiency virus 1; test: Protection of MT-4 lymphocytes by the compound against HIV-1 infectivity in vitro at a concentration of 0.032 ug/mL ([…] uM/mL); type: functional; summary of the method: as §7
[42] = test system: Human immunodeficiency virus 1; test: Protection of MT-4 lymphocytes by the compound against HIV-1 infectivity in vitro at a concentration of 0.008 ug/mL (0.00003 uM/mL); type: functional; summary of the method: as §7

Structure (SMILES): O=C([O-])CSc1ccc2nc3ccccc3c(O)c2c1.[Na+]
- Viability (MT4 [1]): 93.3%
- Inhibition [2]: 32.7%
- Viability (MCF7 [3]): 19%
- Inactivation [4]: 13.1%
- Viability [5]: 0%
- Viability (MT4 [6]): 96.7%
- Inactivation [7]: 100%
- Inhibition [8]: 31%
- Viability [9]: 70.9%
- Inactivation [10]: 25%
- Viability [11]: 113%
- Viability (COLO 320DM [12]): 0%
- Viability [13]: 48%
- Survival [14]: 81.4%
- Inactivation [15]: 74.3%
- Viability (COLO 320DM [16]): 41%
- Viability (MCF7 [17]): 0%
- Viability (COLO 320DM [18]): 110%
- Viability (MCF7 [19]): 85%
- Inactivation [20]: 21%
- Bound [21]: 22.4%
- Viability (MT4 [22]): 92.6%
- Inactivation [23]: 40.5%
- Survival [24]: 84.2%
- Survival [25]: 72.7%

Structure (SMILES): O=c1[nH]cc(F)c(=O)[nH]1 [FLUOROURACIL]
- Viability [26]: 80%
- Viability (COLO 320DM [27]): 2%
- Viability (MCF7 [28]): 5%
- Viability [29]: 32%
- Viability (COLO 320DM [30]): 5%
- Viability (COLO 320DM [31]): 79%
- Viability (MCF7 [32]): 29%
- Viability (MCF7 [33]): 10%
- Viability [34]: 17%

Structure (SMILES): CCN(CC)CCCC(C)Nc1c2ccc(Cl)cc2nc2ccc(OC)cc12.Cl.Cl (configuration not stated) [QUINACRINE DIHYDROCHLORIDE]
- Viability (MT4 [35]): 82.1%
- Viability (MT4 [36]): 88.2%
- Viability (MT4 [37]): 93.6%
- Viability [38]: 0%

Structure (SMILES): Cc1cn([C@H]2C[C@H](N=[N+]=[N-])[C@@H](CO)O2)c(=O)[nH]c1=O [ZIDOVUDINE]
- Survival [39]: 79.4%
- EC50 [40]: 4 nM
- Survival [41]: 78.3%
- Survival [42]: 74.3%
